Key:
Cytochrome P450 2C9 = Cytochrome P450 2C9 (Homo sapiens, UniProt P11712); test: Inhibition of CYP2C9 in human liver microsomes using isoform-specific probe substrates incubated for 15 to 30 mins by LC-MS/MS analysis; type: ADME
In short: (§1)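 Pooled mixed-gender human liver microsomes 0.2 mg/mL in 100 mM potassium phosphate with 2 mM NADPH. Isoform-specific probe substrates near Km. Organic solvent ≤1% final. Incubated 37°C for 15–30 min, quenched with acetonitrile plus internal standard. Probe metabolites measured by LC-MS/MS; percent inhibition versus vehicle, IC50 by variable-slope sigmoid fit.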

[1] = Drug level in CD1 mouse brain at 400 mg/kg, ip after 2 hrs by LC-MS/MS analysis; type: ADME, organism-based; details: read-out: Drug uptake
In short: (§2)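 Male mice fasted overnight and given ip dose in 95% Miglyol 840/5% DMSO. Plasma precipitated 3:1 with acetonitrile plus internal standard. Brain homogenized 3:1 in PBS, then acetonitrile extraction. LC-MS/MS in MRM mode, standard curve 1 ng/mL–10 μg/mL. Ratio = mean tissue (ng/g) over mean plasma (ng/mL) concentration.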

Cytochrome P450 2C19 = Cytochrome P450 2C19 (Homo sapiens, UniProt P33261); test: Inhibition of CYP2C19 in human liver microsomes using isoform-specific probe substrates incubated for 15 to 30 mins by LC-MS/MS analysis; type: ADME; in short: as §1
Cytochrome P450 2C19, sequence (P33261 whole entry, canonical isoform): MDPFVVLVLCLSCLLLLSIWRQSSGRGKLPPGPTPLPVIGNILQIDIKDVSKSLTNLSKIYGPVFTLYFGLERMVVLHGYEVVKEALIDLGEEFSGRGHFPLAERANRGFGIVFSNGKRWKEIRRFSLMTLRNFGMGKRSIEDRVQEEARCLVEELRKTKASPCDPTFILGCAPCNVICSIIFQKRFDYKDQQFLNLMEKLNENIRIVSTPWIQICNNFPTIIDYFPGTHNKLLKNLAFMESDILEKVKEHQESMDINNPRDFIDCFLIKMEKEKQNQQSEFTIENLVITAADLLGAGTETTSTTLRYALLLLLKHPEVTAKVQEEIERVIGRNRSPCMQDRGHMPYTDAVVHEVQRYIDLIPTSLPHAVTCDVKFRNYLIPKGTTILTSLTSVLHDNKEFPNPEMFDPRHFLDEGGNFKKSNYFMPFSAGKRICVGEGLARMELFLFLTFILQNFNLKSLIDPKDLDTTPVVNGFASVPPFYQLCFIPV

Mus musculus [2] = test: Anti-seizure activity in ip dosed CF1 mouse assessed as attenuation of clonic forebrain seizures treated 1 hr before PTZ dosing and measured after 30 mins by scPTZ test; type: functional
In short: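 Male CF-1 mice, n=8 per dose, given compound ip in 0.5% HPMC. PTZ 85 mg/kg s.c. in the neck at 1 h. Animals observed 30 min in isolation cages for clonic spasms lasting 3–5 s; those without spasms counted protected.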

[3] = Drug level in CD1 mouse brain at 400 mg/kg, ip after 8 hrs by LC-MS/MS analysis; type: ADME, organism-based; details: read-out: Drug uptake; in short: as §2
[4] = Drug level in CD1 mouse plasma at 400 mg/kg, ip after 8 hrs by LC-MS/MS analysis; type: ADME, organism-based; in short: as §2
Cytochrome P450 2B6 = biological target: T1, Cytochrome P450 2B6 (Homo sapiens, UniProt P20813); test: Inhibition of CYP2B6 in human liver microsomes using isoform-specific probe substrates incubated for 15 to 30 mins by LC-MS/MS analysis; type: ADME; in short: as §1
T1 sequence (P20813 whole entry): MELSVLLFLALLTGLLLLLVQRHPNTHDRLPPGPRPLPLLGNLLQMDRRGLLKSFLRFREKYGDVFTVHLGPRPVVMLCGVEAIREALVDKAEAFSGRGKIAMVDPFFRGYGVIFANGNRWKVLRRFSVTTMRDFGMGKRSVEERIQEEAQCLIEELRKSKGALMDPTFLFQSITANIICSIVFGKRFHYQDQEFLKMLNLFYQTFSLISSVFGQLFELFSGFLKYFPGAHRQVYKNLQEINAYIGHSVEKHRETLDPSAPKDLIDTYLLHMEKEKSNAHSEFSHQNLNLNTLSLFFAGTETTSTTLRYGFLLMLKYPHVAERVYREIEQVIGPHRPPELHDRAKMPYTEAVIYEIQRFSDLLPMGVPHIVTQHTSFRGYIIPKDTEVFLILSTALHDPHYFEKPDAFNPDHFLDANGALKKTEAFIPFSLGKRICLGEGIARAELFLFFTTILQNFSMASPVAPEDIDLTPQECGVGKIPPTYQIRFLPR

[5] = Ratio of drug level in brain to plasma in CD1 mouse at 400 mg/kg, ip after 2 hrs by LC-MS/MS analysis; type: ADME, organism-based; details: brain and plasma, read-out: BPR; in short: as §2
[6] = Tmax in CD1 mouse at 20 mg/kg, ip measured after 0.083 to 24 hrs by LC-MS/MS analysis; type: ADME, organism-based; details: in vivo
[7] = Ratio of drug level in brain to plasma in CD1 mouse at 400 mg/kg, ip after 4 hrs by LC-MS/MS analysis; type: ADME, organism-based; details: brain and plasma, read-out: BPR; in short: as §2
[8] = Toxicity in CF1 mouse assessed as induction of motor impairment during acute (1 hr) observation period up to 800 mg/kg by rotarod assay; type: organism-based; details: in vivo
In short: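 Rotarod at 6 rpm on the same animals immediately before 6 Hz stimulation, 1 h after ip dosing. A mouse falling three times within one minute was scored impaired.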

[9] = Oral bio availability in CD1 mouse at 20 mg/kg measured after 0.083 to 24 hrs by LC-MS/MS analysis; type: ADME, organism-based; details: in vivo
In short: (§3)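 Male CD-1 mice, 3 per route. Oral and ip at 20 mg/kg by gavage needle; iv at 5 mg/kg by tail vein. Vehicles were 20% DMA:40% PEG300:40% H2O for oral/iv and 5% DMSO:95% Neobee for ip. Blood sampled 0.083–24 h, plasma protein-precipitated with acetonitrile plus internal standard, LC-MS/MS (MRM). Non-compartmental analysis, linear trapezoidal AUC.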

[10] = Drug level corresponding to free EC50 in CD1 mouse at 200 to 400 mg/kg, ip by LC-MS/MS analysis; type: ADME, organism-based; details: in vivo
Mus musculus [11] = test: Anti-seizure activity in ip dosed CF1 mouse assessed as reduction in hindlimb tonic extension during seizure measured at 1 hr by MES test; type: functional
In short: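 Male CF-1 mice, n=8 per dose, dosed ip as 0.5% HPMC suspension, tested 1 h later. Corneal 60 Hz, 50 mA, 2 s shock after 0.5% tetracaine applied to eyes. Protection = absence of hindlimb tonic extension. ED50 from four dose levels.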

[12] = biological target: Voltage-gated inwardly rectifying potassium channel KCNH2 (Homo sapiens, UniProt Q12809); test: Inhibition of human ERG
Voltage-gated inwardly rectifying potassium channel KCNH2, sequence (Q12809 whole entry): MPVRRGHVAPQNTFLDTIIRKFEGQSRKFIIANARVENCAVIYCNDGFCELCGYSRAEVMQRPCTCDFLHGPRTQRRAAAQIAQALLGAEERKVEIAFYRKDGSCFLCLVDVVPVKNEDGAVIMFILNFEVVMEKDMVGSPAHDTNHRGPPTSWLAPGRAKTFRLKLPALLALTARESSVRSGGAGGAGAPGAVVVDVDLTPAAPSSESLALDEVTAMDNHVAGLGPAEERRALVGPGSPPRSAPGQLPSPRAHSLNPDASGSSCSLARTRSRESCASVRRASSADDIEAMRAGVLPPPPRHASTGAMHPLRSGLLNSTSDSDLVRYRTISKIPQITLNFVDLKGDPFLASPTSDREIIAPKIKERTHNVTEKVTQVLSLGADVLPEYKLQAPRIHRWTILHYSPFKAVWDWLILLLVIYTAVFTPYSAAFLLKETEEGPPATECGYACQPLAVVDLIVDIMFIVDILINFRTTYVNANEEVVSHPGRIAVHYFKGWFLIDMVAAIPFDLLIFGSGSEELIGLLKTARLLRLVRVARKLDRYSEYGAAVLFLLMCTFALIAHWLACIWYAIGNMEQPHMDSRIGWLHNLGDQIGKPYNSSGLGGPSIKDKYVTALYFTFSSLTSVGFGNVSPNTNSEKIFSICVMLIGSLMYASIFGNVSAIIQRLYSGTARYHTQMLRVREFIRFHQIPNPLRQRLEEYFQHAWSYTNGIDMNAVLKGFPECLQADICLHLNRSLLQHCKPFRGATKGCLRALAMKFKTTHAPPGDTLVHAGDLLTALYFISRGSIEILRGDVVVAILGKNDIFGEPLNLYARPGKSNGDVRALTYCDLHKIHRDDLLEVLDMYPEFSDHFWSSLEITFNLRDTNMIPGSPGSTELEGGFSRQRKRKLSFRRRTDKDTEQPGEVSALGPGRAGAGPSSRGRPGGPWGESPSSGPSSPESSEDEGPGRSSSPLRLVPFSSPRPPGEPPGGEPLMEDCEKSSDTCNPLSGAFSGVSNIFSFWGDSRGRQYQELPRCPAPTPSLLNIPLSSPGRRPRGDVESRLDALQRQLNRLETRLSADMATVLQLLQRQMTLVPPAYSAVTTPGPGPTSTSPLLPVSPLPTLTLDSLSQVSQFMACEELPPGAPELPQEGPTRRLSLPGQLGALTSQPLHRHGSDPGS

[13] = Cmax in CD1 mouse at 20 mg/kg, po measured after 0.083 to 24 hrs by LC-MS/MS analysis; type: ADME, organism-based; parameters: dose 20 mg/kg, route oral; details: in vivo; in short: as §3
[14] = Drug level in CD1 mouse plasma at 400 mg/kg, ip after 1 hr by LC-MS/MS analysis; type: ADME, organism-based; in short: as §2
[15] = Drug reactivity with 2-mercaptoethanol measured over 6 hrs; type: physicochemical
[16] = AUClast in CD1 mouse at 20 mg/kg, ip measured after 0.083 to 24 hrs by LC-MS/MS analysis; type: ADME, organism-based; parameters: time lower 0.083 hr, dose 20 mg/kg, time upper 24 hr, route intraperitoneal; details: in vivo; in short: as §3
[17] = Drug reactivity with 2-mercaptoethanol measured over 24 hrs; type: physicochemical
[18] = Drug level in CD1 mouse brain at 400 mg/kg, ip after 1 hr by LC-MS/MS analysis; type: ADME, organism-based; details: read-out: Drug uptake; in short: as §2
[19] = Toxicity in CF1 mouse assessed as induction of lethargy; details: in vivo
[20] = Cmax in CD1 mouse at 5 mg/kg, iv measured after 0.083 to 24 hrs by LC-MS/MS analysis; type: ADME, organism-based; parameters: dose 5 mg/kg, route intravenous; details: in vivo; in short: as §3
[21] = Toxicity in CF1 mouse assessed as induction of lethality measured after electric stimulation after 24 hrs at >500 mg/kg; type: organism-based; details: in vivo
[22] = Toxicity in mouse HT22 cells assessed as inhibition of cell viability at 10 uM incubated for 48 hrs by Cell-titer-Blue dye based fluorescence spectrophotometry relative to control; parameters: species or system HT-22; details: read-out: Activity
In short: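 HT-22 cells in DMEM high glucose with 10% FBS, 2000 per well. Serially diluted compound added after 12 h, incubated 48 h. […] Background subtracted, normalized to control wells.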

[23] = Drug level in CD1 mouse brain at 400 mg/kg, ip after 0.5 hrs by LC-MS/MS analysis; type: ADME, organism-based; details: read-out: Drug uptake; in short: as §2

Cytochrome P450 2C9, sequence (P11712 whole entry, canonical isoform): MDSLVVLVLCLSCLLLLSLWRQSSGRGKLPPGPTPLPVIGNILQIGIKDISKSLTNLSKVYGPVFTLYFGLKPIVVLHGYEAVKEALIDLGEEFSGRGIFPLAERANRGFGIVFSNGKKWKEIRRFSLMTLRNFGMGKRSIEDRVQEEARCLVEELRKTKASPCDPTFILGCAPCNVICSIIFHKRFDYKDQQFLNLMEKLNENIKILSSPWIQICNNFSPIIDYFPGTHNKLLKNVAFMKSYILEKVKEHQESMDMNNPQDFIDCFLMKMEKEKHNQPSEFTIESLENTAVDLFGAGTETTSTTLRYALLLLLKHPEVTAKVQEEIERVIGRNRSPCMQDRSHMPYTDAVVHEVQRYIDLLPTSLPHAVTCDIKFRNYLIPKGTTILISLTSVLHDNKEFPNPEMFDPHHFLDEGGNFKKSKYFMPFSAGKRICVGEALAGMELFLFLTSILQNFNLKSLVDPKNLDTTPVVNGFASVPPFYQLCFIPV

SMILES: CC(C)CCNC1=CC(=O)c2ccccc2C1=O
- IC50 (Cytochrome P450 2C9): 29.3 µM
- concentration at 2 h [1]: 4930 ng/g
- IC50 (Cytochrome P450 2C19): 16.4 µM
- ED50 (Mus musculus [2]): 349 mg/kg
- concentration at 8 h [3]: 2630 ng/g
- concentration at 8 h [4]: 3220 ng/mL
- IC50 (Cytochrome P450 2B6): 39.3 µM
- Kp at 2 h [5]: 1.79
- Tmax [6]: 1 h
- Kp at 4 h [7]: 1
- Activity [8]: Non-Toxic
- F [9]: 35.9%
- Drug uptake(free) [10]: 123 nM
- ED50 (Mus musculus [11]): 108 mg/kg
- IC50 [12]: > 30 µM
- Cmax [13]: 1020 ng/mL
- concentration at 1 h [14]: 1690 ng/mL
- Drug metabolism [15]: Metabolite_Notdetected
- AUC(0-t) [16]: 1720 ng·h/mL
- Drug metabolism [17]: Metabolite_Notdetected
- concentration at 1 h [18]: 3940 ng/g
- Activity [19]: Toxic
- Cmax [20]: 1910 ng/mL
- Activity [21]: Toxic
- inhibition at 48 h, 10 µM [22]: 11.9%
- concentration at 0.5 h [23]: 3320 ng/g

Source: ChEMBL document CHEMBL4602726, “Discovery of the First Vitamin K Analogue as a Potential Treatment of Pharmacoresistant Seizures” (J Med Chem, 2020)
